Activity calls are given as the source filed them. The calls are words filed in the database; no cut-off is given here.
How the values were obtained:
[1] = system: HCT-116; test: Antiproliferative activity against human HCT116 cells assessed as reduction in cell viability measured after 72 hrs by MTT assay; type: functional, cell-based; details: Homo sapiens, HCT-116, 72 h; read-out: IC50
Outline: (§1)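 Cells seeded 5×10^3/well, cultured overnight, then exposed to 10, 1, 0.1, 0.01, 0.001 and 0.0001 µM (from 10 mM DMSO stocks diluted in medium; vehicle 1% DMSO PBS) for 72 h at 37 °C. Medium replaced with 0.5 mg/mL MTT for 4 h, formazan dissolved in DMSO, A570 read. IC50 as mean ± SD of three independent experiments.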

[2] = system: A549; test: Induction of apoptosis in human A549 cells assessed as increase in caspase3 expression by Western blot analysis; type: functional, cell-based
Outline: (§2)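 A549 treated 30, 60 and 90 nM for 24 h; lysates normalized by BCA, 30 μg protein denatured in SDS buffer at 100 °C 8 min, SDS-PAGE, PVDF transfer, blocked in 5% milk/TBS-0.05% Tween 2 h, primary antibodies overnight at 4 °C, HRP anti-rabbit IgG 2 h, ECL detection; β-actin loading control.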

[3] = system: A549; test: Induction of apoptosis in human A549 cells at 60 nM by Annexin-V FITC/propidium iodide staining based flow cytometric analysis; type: functional, cell-based; details: TDE = time-dependent effect
[4] = system: A-375; test: Antiproliferative activity against human A375 cells assessed as reduction in cell viability measured after 72 hrs by MTT assay; type: functional, cell-based; details: A-375, 72 h
Outline: (§3)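 Cells seeded at 5×10^3 per well and cultured overnight, then exposed for 72 h at 37 °C to six concentrations from 10 µM down to 0.0001 µM (from 10 mM DMSO stock diluted in medium; vehicle 1% DMSO in PBS). MTT at 0.5 mg/mL was added for 4 h, formazan dissolved in DMSO, and A570 read. IC50 given as mean ± SD of three independent experiments.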

[5] = system: A549; test: Antiproliferative activity against human A549 cells assessed as reduction in cell viability measured after 72 hrs by MTT assay; type: functional, cell-based; details: Homo sapiens, A549, 72 h; read-out: IC50; outline: as §1
[6] = system: A549; test: Cell cycle arrest in human A549 cells assessed as accumulation at G1 phase at 60 nM after 24 hrs by propidium iodide/RNase A staining-based flow cytometric analysis (reference value: 57.41%); type: functional
[7] = system: A549; test: Inhibition of colony formation in human A549 cells at 5 nM incubated for 3 days followed by further incubation in drug-free medium and measured after 15 days by crystal violet staining-based inverted microscopic analysis; type: functional, cell-based
Outline: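 500 A549 cells/well incubated 24 h, then treated with 5, 10 or 20 nM for 3 days, followed by drug-free medium changed every 3 days. At day 15 after plating, colonies fixed in 95% ethanol 15 min, stained with 0.1% crystal violet, counted (colony = over 100 cells); mean ± SD of three independent experiments.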

[8] = system: A549; test: Cell cycle arrest in human A549 cells assessed as accumulation at G2 phase at 30 nM after 24 hrs by propidium iodide/RNase A staining-based flow cytometric analysis (reference value: 30.02%); type: functional
[9] = system: A549; test: Induction of apoptosis in human A549 cells assessed as early apoptotic cells at 60 nM after 24 hrs by Annexin-V FITC/propidium iodide staining based flow cytometric analysis; type: functional
Outline: (§4)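 Time-course: A549 (2×10^5 cells/well, grown overnight) exposed to 60 nM for 6, 12 or 24 h; untreated control. Cells trypsinized, washed in cold PBS, stained 15 min with Annexin V-FITC in binding buffer, then PI, and read by flow cytometry; duplicate experiments.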

[10] = system: A549; test: Induction of apoptosis in human A549 cells assessed as necrotic cells at 60 nM after 12 hrs by Annexin-V FITC/propidium iodide staining based flow cytometric analysis (reference value: 1.28%); type: functional
[11] = system: A549; test: Cell cycle arrest in human A549 cells assessed as accumulation at G2 phase at 60 nM after 24 hrs by propidium iodide/RNase A staining-based flow cytometric analysis (reference value: 30.02%); type: functional
[12] = system: A549; test: Induction of apoptosis in human A549 cells assessed as necrotic cells at 90 nM after 12 hrs by Annexin-V FITC/propidium iodide staining based flow cytometric analysis (reference value: 1.28%); type: functional
[13] = system: A549; test: Induction of apoptosis in human A549 cells assessed as late apoptotic cells at 30 nM after 12 hrs by Annexin-V FITC/propidium iodide staining based flow cytometric analysis (reference value: 1.22%); type: functional
[14] = system: A549; test: Induction of apoptosis in human A549 cells assessed as viable cells at 60 nM after 12 hrs by Annexin-V FITC/propidium iodide staining based flow cytometric analysis (reference value: 97.18%); type: functional; details: A549, 12 h, read-out: Activity
[15] = system: A549; test: Induction of apoptosis in human A549 cells assessed as late apoptotic cells at 60 nM after 6 hrs by Annexin-V FITC/propidium iodide staining based flow cytometric analysis; type: functional; outline: as §4
[16] = system: A549; test: Induction of apoptosis in human A549 cells assessed as viable cells at 90 nM after 12 hrs by Annexin-V FITC/propidium iodide staining based flow cytometric analysis (reference value: 97.18%); type: functional; details: A549, 12 h, read-out: Activity
[17] = system: A549; test: Induction of apoptosis in human A549 cells assessed as necrotic cells at 60 nM after 24 hrs by Annexin-V FITC/propidium iodide staining based flow cytometric analysis; type: functional; outline: as §4
[18] = system: A549; test: Induction of apoptosis in human A549 cells assessed as late apoptotic cells at 60 nM after 24 hrs by Annexin-V FITC/propidium iodide staining based flow cytometric analysis; type: functional; outline: as §4
[19] = system: A549; test: Induction of apoptosis in human A549 cells assessed as necrotic cells at 30 nM after 12 hrs by Annexin-V FITC/propidium iodide staining based flow cytometric analysis (reference value: 1.28%); type: functional
[20] = system: SH-SY5Y; test: Antiproliferative activity against human SH-SY5Y cells assessed as reduction in cell viability measured after 72 hrs by MTT assay; type: functional, cell-based; outline: as §3
[21] = system: A549; test: Induction of apoptosis in human A549 cells assessed as increase in caspase9 expression by Western blot analysis; type: functional, cell-based; outline: as §2
[22] = system: A549; test: Induction of apoptosis in human A549 cells after 12 hrs by Annexin-V FITC/propidium iodide staining based flow cytometric analysis; type: functional, cell-based
[23] = system: A549; test: Cell cycle arrest in human A549 cells assessed as accumulation at S phase at 90 nM after 24 hrs by propidium iodide/RNase A staining-based flow cytometric analysis (reference value: 12.57%); type: functional
[24] = system: A549; test: Induction of apoptosis in human A549 cells assessed as viable cells at 60 nM after 6 hrs by Annexin-V FITC/propidium iodide staining based flow cytometric analysis; type: functional; details: A549, 6 h, read-out: Activity; outline: as §4
[25] = system: A549; test: Cell cycle arrest in human A549 cells assessed as accumulation at S phase at 60 nM after 24 hrs by propidium iodide/RNase A staining-based flow cytometric analysis (reference value: 12.57%); type: functional
[26] = system: A549; test: Cell cycle arrest in human A549 cells assessed as accumulation at G1 phase at 90 nM after 24 hrs by propidium iodide/RNase A staining-based flow cytometric analysis (reference value: 57.41%); type: functional
[27] = system: A549; test: Induction of apoptosis in human A549 cells assessed as reduction in Bcl-2 expression at 30 to 90 nM by Western blot analysis

## COc1cc(C[C@H]2NC(=O)[C@H](C(C)C)N(C)C(=O)/C(C)=C/C[C@@H](OC)/C(C)=C/C=C/[C@@H](C)[C@@H](c3ccccc3)OC(=O)[C@H](C(C)C)NC2=O)ccc1O
[1]
  IC50: 0.0485 µM
[2]
  Activity: Dose-dependent effect
[3]
  Activity: Tde
[4]
  IC50: 0.0043 µM
[5]
  IC50: 0.0202 µM
[6]
  Activity: 44.44%
[7]
  inhibition: Active
[8]
  Activity: 37.66%
[9]
  Activity: 3.48%
[10]
  Activity: 10.19%
[11]
  Activity: 40.8%
[12]
  Activity: 12.85%
[13]
  Activity: 13.6%
[14]
  viability at 0.06 µM: 66.2%
[15]
  Activity: 5.08%
[16]
  viability at 0.09 µM: 55.4%
[17]
  Activity: 13.07%
[18]
  Activity: 29.03%
[19]
  Activity: 9.87%
[20]
  IC50: 0.0096 µM
[21]
  Activity: Dose-dependent effect
[22]
  Activity: Dose-dependent effect
[23]
  Activity: 4.46%
[24]
  viability at 0.06 µM: 92.3%
[25]
  Activity: 14.75%
[26]
  Activity: 37.81%
[27]
  Activity: Active
